# Laboratory results published in ChEMBL document CHEMBL3758120, “Synthesis and Mechanism Studies of 1,3-Benzoazolyl Substituted Pyrrolo[2,3-b]pyrazine Derivatives as Nonintercalative Topoisomerase II Catalytic Inhibitors” (J Med Chem, 2016).
# The source made the active and inactive calls. The calls are words filed in the database; no cut-off is given here.
# Columns and labels:
# [1] = molecular target: DNA topoisomerase 2-alpha (Homo sapiens, UniProt P11388); test: Inhibition of purified human topoisomerase 2-mediated relaxation of supercoiled pBR322 DNA at 50 uM incubated for 30 mins by agarose gel electrophoresis
# Procedure, shortened: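 Reactions contained 0.2 μg supercoiled pBR322 in 50 mM Tris-HCl pH 8.0, 150 mM NaCl, 10 mM MgCl2, 0.5 mM DTT, 30 μg/ml BSA, normally 2 mM ATP (1, 2 or 4 mM in ATP-competition runs). Started with 1 U human Topo II, 30 min at 37 °C, stopped with sarcosyl buffer, run on 1% agarose 1.5 h at 75 V, gel-stained and imaged under UV.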
# HeLa = test: Antiproliferative activity against human HeLa cells after 48 hrs by MTT assay; format: functional, cell-based
# Procedure, shortened: (§1)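 Cells seeded at 5000 per well and left overnight, then exposed to increasing concentrations (0-50 μM) for 48 h. […] HL-60/MX2 is a mitoxantrone-selected HL-60 derivative with reduced Topo IIα/β.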
# [2] = Antiproliferative activity against human HL60 cells after 48 hrs by MTT assay; format: functional, cell-based; conditions: HL-60, 48 h; procedure, shortened: as §1
# HEK293 = test: Cytotoxicity against HEK293 cells after 48 hrs by MTT assay; format: cell-based; conditions: Homo sapiens, HEK293, 48 h
# Raji = test: Antiproliferative activity against human Raji cells after 48 hrs by MTT assay; format: functional, cell-based; procedure, shortened: as §1
# A549 = test: Antiproliferative activity against human A549 cells after 48 hrs by MTT assay; format: functional, cell-based; conditions: A549, 48 h; procedure, shortened: as §1
# K562 = test: Antiproliferative activity against human K562 cells after 48 hrs by MTT assay; format: functional, cell-based; conditions: K562, 48 h; procedure, shortened: as §1
# [3] = Antiproliferative activity against human MDA-MB-201 cells after 48 hrs by MTT assay; format: functional, cell-based; procedure, shortened: as §1
# [4] = Antiproliferative activity against human HL60/MX2 cells after 48 hrs by MTT assay; format: functional, cell-based; conditions: HL60/MX2, 48 h; procedure, shortened: as §1
# [5] = molecular target: T1, DNA topoisomerase 1 (Homo sapiens) (UniProt P11387); test: Inhibition of recombinant human topoisomerase 1-mediated relaxation of supercoiled pBR322 DNA at 50 uM incubated for 30 mins by agarose gel electrophoresis
# T1 sequence (whole entry): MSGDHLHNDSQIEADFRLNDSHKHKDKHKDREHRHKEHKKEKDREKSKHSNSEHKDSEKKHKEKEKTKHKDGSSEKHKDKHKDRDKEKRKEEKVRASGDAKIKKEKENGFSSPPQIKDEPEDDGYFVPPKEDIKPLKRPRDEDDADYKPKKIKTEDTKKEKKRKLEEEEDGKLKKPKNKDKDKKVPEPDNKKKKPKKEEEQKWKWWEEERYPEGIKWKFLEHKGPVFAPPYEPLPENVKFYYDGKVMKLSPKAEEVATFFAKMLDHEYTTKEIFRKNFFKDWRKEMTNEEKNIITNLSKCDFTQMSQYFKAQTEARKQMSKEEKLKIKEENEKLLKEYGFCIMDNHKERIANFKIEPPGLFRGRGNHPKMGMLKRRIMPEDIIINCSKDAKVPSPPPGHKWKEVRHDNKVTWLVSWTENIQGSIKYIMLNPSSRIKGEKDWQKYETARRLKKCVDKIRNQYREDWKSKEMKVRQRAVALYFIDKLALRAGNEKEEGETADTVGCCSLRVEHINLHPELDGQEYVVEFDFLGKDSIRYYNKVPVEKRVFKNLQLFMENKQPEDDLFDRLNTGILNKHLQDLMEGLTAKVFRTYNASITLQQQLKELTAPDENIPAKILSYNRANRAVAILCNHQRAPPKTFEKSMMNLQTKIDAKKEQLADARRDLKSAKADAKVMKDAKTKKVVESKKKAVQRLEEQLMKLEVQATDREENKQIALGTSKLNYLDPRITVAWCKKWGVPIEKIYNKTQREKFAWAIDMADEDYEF
# Procedure, shortened: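 Supercoiled pBR322 relaxed by Topo I with compound, incubated 30 min at 37 °C, stopped with 1% SDS dye, run on 1% agarose 1 h at 90 V in TAE, stained and imaged under UV; camptothecin as reference.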
# HL-60 = test: Resistance index, ratio of IC50 for human HL60/MX2 cells to IC50 for HL60 cells; format: functional
# Procedure, shortened: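 Resistance index calculated as MTT-derived IC50 (48 h exposure, 0-50 μM, A570 readout) in HL-60/MX2 divided by IC50 in parental HL-60.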
# Sequence of DNA topoisomerase 2-alpha (P11388 whole entry): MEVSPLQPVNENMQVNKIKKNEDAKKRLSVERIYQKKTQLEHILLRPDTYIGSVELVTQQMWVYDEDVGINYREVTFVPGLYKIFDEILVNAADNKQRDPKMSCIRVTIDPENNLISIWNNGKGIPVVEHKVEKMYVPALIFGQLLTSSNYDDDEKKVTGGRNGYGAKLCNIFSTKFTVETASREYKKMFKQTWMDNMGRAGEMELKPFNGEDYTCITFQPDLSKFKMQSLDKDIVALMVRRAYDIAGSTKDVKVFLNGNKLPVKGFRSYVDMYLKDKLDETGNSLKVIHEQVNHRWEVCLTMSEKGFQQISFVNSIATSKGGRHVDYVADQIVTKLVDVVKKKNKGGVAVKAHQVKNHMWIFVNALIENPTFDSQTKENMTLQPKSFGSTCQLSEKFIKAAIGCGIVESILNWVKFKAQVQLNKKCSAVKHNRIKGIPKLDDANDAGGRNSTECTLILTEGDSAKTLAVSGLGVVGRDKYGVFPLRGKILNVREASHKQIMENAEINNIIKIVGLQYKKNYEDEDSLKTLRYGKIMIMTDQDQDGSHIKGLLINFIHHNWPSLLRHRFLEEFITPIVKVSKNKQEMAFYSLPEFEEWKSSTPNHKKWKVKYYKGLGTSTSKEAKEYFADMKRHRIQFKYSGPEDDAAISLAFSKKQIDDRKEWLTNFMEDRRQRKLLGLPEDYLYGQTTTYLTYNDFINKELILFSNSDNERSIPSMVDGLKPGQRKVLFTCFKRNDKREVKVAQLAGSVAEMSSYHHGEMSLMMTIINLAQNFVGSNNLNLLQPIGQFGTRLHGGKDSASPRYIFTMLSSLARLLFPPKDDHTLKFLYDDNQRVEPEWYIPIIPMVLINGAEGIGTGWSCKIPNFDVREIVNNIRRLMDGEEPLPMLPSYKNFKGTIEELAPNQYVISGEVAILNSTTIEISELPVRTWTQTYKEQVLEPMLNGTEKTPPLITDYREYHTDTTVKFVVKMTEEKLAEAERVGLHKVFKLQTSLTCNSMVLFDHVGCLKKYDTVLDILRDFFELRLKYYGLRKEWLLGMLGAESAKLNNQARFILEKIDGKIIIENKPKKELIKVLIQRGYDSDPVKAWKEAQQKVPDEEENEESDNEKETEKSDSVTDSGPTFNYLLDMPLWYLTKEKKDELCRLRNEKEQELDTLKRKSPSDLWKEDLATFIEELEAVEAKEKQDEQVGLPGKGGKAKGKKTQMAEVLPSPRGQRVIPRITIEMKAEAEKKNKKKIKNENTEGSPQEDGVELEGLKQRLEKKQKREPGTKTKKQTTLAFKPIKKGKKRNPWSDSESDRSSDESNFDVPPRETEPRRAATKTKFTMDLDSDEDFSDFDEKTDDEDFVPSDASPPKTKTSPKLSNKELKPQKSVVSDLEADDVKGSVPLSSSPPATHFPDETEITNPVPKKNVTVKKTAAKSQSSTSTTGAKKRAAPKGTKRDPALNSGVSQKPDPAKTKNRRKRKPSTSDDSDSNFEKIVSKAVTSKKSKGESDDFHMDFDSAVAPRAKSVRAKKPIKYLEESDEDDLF
Structure (SMILES),inhibition [1],IC50 (HeLa) [µM],IC50 [2] [µM],IC50 (HEK293) [µM],IC50 (Raji) [µM],IC50 (A549) [µM],IC50 (K562) [µM],IC50 [3] [µM],IC50 [4] [µM],inhibition [5],Ratio IC50 (HL-60)
CCN(CC)CCn1c(N)c(-c2nc3cc(Cl)ccc3[nH]2)c2nc(C#N)c(C#N)nc21,inactive,> 50,> 50,> 50,31.5,> 50,> 50,> 50,9.29,–,–
N#Cc1nc2c(-c3nc4ccccc4[nH]3)c(N)n(CCN3CCOCC3)c2nc1C#N,inactive,> 50,9.04,22.3,2.88,> 50,> 50,> 50,> 50,inactive,–
COc1ccc(CCn2c(N)c(-c3nc4ccccc4[nH]3)c3nc(C#N)c(C#N)nc32)cc1,inactive,> 50,> 50,> 50,2.78,> 50,> 50,> 50,> 50,inactive,–
N#Cc1nc2c(-c3nc4ccccc4[nH]3)c(N)n(CCN3CCCC3)c2nc1C#N,inactive,> 50,4.76,18.3,> 50,> 50,6.48,> 50,> 50,inactive,–
CN(C)CCCn1c(N)c(-c2nc3cc(Cl)ccc3[nH]2)c2nc(C#N)c(C#N)nc21,Active,16.5,2.93,11.7,3.11,> 50,10.7,28.1,5.31,–,1.8
CN(C)CCCCn1c(N)c(C#N)c2nc(C#N)c(C#N)nc21,inactive,> 50,12.9,–,–,–,–,–,–,–,–
N#Cc1nc2c(-c3nc4ccccc4o3)c(N)n(CCCN3CCCCC3)c2nc1C#N,inactive,12.2,3.82,19.2,3.19,8.67,> 50,32.2,5.45,–,1.4
CCN(CC)CCn1c(N)c(-c2nc3ccccc3n2C)c2nc(C#N)c(C#N)nc21,inactive,> 50,8.8,25.4,2.08,> 50,> 50,> 50,3.25,–,0.4
N#Cc1nc2c(-c3nc4ccccc4[nH]3)c(N)n(CCCNc3ccccc3)c2nc1C#N,–,26.3,6.92,–,–,–,–,–,–,–,–
CCCCn1c(N)c(-c2nc3ccccc3[nH]2)c2nc(C#N)c(C#N)nc21,inactive,> 50,> 50,> 50,> 50,> 50,> 50,> 50,> 50,inactive,–
N#Cc1nc2c(-c3nc4ccccc4[nH]3)c(N)n(CCCO)c2nc1C#N,inactive,> 50,> 50,> 50,> 50,> 50,> 50,> 50,> 50,inactive,–
